Laboratory results: ChEMBL document CHEMBL1138220, “Synthesis and characterization of a novel liver-targeted prodrug of cytosine-1-beta-D-arabinofuranoside monophosphate for the treatment of hepatocellular carcinoma” (J Med Chem, 2006)
≈ marks a conversion by molar mass, not a printed value.

Experiments:
[1] = Stability in phosphate buffer at pH 7.4 at 37 degC at 100 uM after 24 hrs; format: physicochemical; conditions: for remaining at 24 h, 100 µM: phosphate buffer, pH 7.4, read-out: Stability
Procedure, shortened: (§1)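 Prodrug at 100 µM in 10 mM phosphate buffer pH 7.4, held at 37 °C. Intact prodrug was quantified by C18 HPLC at 270 nm and expressed as % remaining at 24 h or 72 h.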

[2] = Stability in phosphate buffer at pH 7.4 at 37 degC at 100 uM after 72 hrs; format: physicochemical; conditions: for remaining at 72 h, 100 µM: phosphate buffer, pH 7.4, read-out: Stability; procedure, shortened: as §1
[3] = Aqueous solubility in citrate buffer at pH 4; format: physicochemical
Procedure, shortened: (§2)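 Each prodrug was dissolved at 10 mg/mL (pyridyl prodrugs at 200 mg/mL) in 100 mM citrate buffer pH 4.0 or 100 mM phosphate pH 7.4. Samples were sonicated 20 min, held ~10 min at room temperature, filtered through 0.45 µm, diluted 1:100 or 1:10000 in DMSO, then quantified by C18 HPLC (acetonitrile gradient, 40 °C, 270 nm).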

[4] = Aqueous solubility in phosphate buffer at pH 7.4; format: physicochemical; procedure, shortened: as §2
[5] = test system: Liver; assay: Distribution of araCTP in Swiss Webster mouse liver at 100 mg/kg, ip measured as AUC (0-4h); format: ADME, organism-based; set-up: time < 5 hr, dose 100 mg/kg, route intraperitoneal; conditions: in vivo, 5 h
Procedure, shortened: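 Nonfasted male Swiss Webster mice were dosed i.p. at a molar equivalent of 100 mg/kg araC. Livers were taken at set times up to 4 h, snap-frozen, homogenized in 3 volumes of 10% PCA, centrifuged and neutralized with KOH/KHCO₃. AraCTP was measured and reported as AUC 0-4 h (nmol·h/g).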

[6] = test system: Bone marrow; assay: Distribution of araCTP in Swiss Webster mouse bone marrow at 100 mg/kg, ip measured as AUC (0-4h); format: ADME, organism-based; set-up: time < 5 hr, dose 100 mg/kg, route intraperitoneal; conditions: in vivo, 5 h
Procedure, shortened: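 Male Swiss Webster mice were given i.p. prodrug at a molar equivalent of 100 mg/kg araC. Bone marrow cell pellets collected up to 4 h were extracted with 12 volumes of 3% PCA, centrifuged 10 min and neutralized to pH 7-8 with KOH/KHCO₃. AraCTP was expressed as AUC 0-4 h; the lower limit of quantitation was 3 nmol·h/g.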

[7] = test system: Liver; assay: Ratio of AUC for araCTP level in liver to plasma of Swiss Webster mouse; format: functional
[8] = test system: Liver; assay: Ratio of AUC for araCTP level in liver to bone marrow of Swiss Webster mouse; format: functional
[9] = citrate buffer, read-out: Solubility
[10] = phosphate buffer, read-out: Solubility

Row | SMILES | remaining at 24 h, 100 µM [1] [%] | remaining at 72 h, 100 µM [2] [%] | solubility [3, 9] [µg/mL] | solubility [4, 10] [µg/mL] | AUC [5] [nmol·h/g] | AUC [6] [nmol/g] | Stability ([1]; buffer, pH 7.4, 24 h, 100 µM, 24 h) [%] | Stability ([2]; buffer, pH 7.4, 72 h, 100 µM, 72 h) [%] | solubility ([3]; buffer) [µg/mL] | solubility ([4]; buffer) [µg/mL] | Ratio AUC [7] | Ratio AUC [8]
1 | COC(=O)c1ccc([C@H]2CCOP(=O)(OC[C@H]3O[C@@H](n4ccc(N)nc4=O)[C@@H](O)[C@@H]3O)O2)cc1 (some centres not stated) | 84 | 61 | 7400 (≈ 14.9 mM) | 5700 (≈ 11.5 mM) | – | – | – | – | – | – | – | –
2 | Nc1ccn([C@@H]2O[C@H](CO)[C@@H](O)[C@@H]2O)c(=O)n1 [CYTARABINE] | – | – | – | – | < 19.2 | 46 | – | – | – | – | <0.16 | <0.42
3 | Nc1ccn([C@@H]2O[C@H](COP3(=O)OCC[C@H](c4ccncc4)O3)[C@@H](O)[C@@H]2O)c(=O)n1 (stereo in doubt; 10i) | – | – | – | – | – | – | 92 | 90 | > 200000 | > 200000 | – | –
4 | Nc1ccn([C@@H]2O[C@H](COP3(=O)OCC[C@H](c4ccncc4)O3)[C@@H](O)[C@@H]2O)c(=O)n1 (stereo in doubt; 19R) | > 99 | > 97 | – | – | 68 | < 12 | – | – | 37900 (≈ 86.1 mM) | 16700 (≈ 37.9 mM) | 19.4 | >7
5 | Nc1ccn([C@@H]2O[C@H](COP3(=O)OCC[C@@H](c4ccncc4)O3)[C@@H](O)[C@@H]2O)c(=O)n1 (some centres not stated) | > 99 | > 95 | 23900 (≈ 54.3 mM) | 7100 (≈ 16.1 mM) | 148.8 | < 12 | – | – | – | – | 19.6 | >12

More lines, main results first:

Row | remaining at 24 h, 100 µM [1] [%] | remaining at 72 h, 100 µM [2] [%] | solubility [3, 9] [µg/mL] | solubility [4, 10] [µg/mL] | AUC [5] [nmol·h/g] | AUC [6] [nmol/g] | Stability ([1]; buffer, pH 7.4, 24 h, 100 µM, 24 h) [%] | Stability ([2]; buffer, pH 7.4, 72 h, 100 µM, 72 h) [%] | solubility ([3]; buffer) [µg/mL] | solubility ([4]; buffer) [µg/mL] | SMILES | Ratio AUC [7] | Ratio AUC [8]
6 | 74 | 52 | 6700 (≈ 13.6 mM) | 3200 (≈ 6.51 mM) | – | – | – | – | – | – | Nc1ccn([C@@H]2O[C@H](COP3(=O)OCC[C@H](c4ccc(F)c(Cl)c4)O3)[C@@H](O)[C@@H]2O)c(=O)n1 (some centres not stated) | – | –
7 | 63 | 21 | 3700 (≈ 7.81 mM) | 1700 (≈ 3.59 mM) | – | – | – | – | – | – | Nc1ccn([C@@H]2O[C@H](COP3(=O)OCC[C@H](c4cccc(Cl)c4)O3)[C@@H](O)[C@@H]2O)c(=O)n1 (some centres not stated) | – | –
8 | 60 | 23 | 10300 (≈ 20.7 mM) | 7200 (≈ 14.5 mM) | – | – | – | – | – | – | COC(=O)c1cccc([C@H]2CCOP(=O)(OC[C@H]3O[C@@H](n4ccc(N)nc4=O)[C@@H](O)[C@@H]3O)O2)c1 (some centres not stated) | – | –
9 | 9 | 4 | – | – | – | – | – | – | – | – | Nc1ccn([C@@H]2O[C@H](COP3(=O)OCC[C@H](c4ccc(Br)cc4)O3)[C@@H](O)[C@@H]2O)c(=O)n1 (some centres not stated) | – | –
10 | 82 | 76 | 1100 (≈ 2.16 mM) | 500 (≈ 0.984 mM) | – | – | – | – | – | – | Nc1ccn([C@@H]2O[C@H](COP3(=O)OCC[C@H](c4cc(Cl)cc(Cl)c4)O3)[C@@H](O)[C@@H]2O)c(=O)n1 (some centres not stated) | – | –
11 | 99 | 83 | 172000 (≈ 391 mM) | 176000 (≈ 400 mM) | – | – | – | – | – | – | Nc1ccn([C@@H]2O[C@H](COP3(=O)OCC[C@H](c4cccnc4)O3)[C@@H](O)[C@@H]2O)c(=O)n1 (some centres not stated) | – | –
12 | 5 | 4 | – | – | – | – | – | – | – | – | Nc1ccn([C@@H]2O[C@H](COP3(=O)OCC[C@H](c4ccc(Cl)cc4)O3)[C@@H](O)[C@@H]2O)c(=O)n1 (some centres not stated) | – | –
